Laboratory results taken from ChEMBL document CHEMBL5712920, “The histone methyltransferase inhibitor A-366 enhances hemoglobin expression in erythroleukemia cells upon co-exposure with chemical inducers in culture” (J Biol Res (Thessalon), 2021).
Active and inactive are the calls of the source. No cut-off for these calls is given here.

Legend:
K562 [1] = assay: Induction of apoptosis in human K562 cells assessed as effect on Bax mRNA expression level at 1 to 10 uM cells after 48 hrs by qPCR analysis; assay type: toxicity, cell-based; conditions: k562, 48 h, dose 1-10 µM
Method in brief: (§1)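 K562 cells at 10^5 cells/ml grown without compound (control) or with 10−6 M or 10−5 M compound for 48 h. Total RNA isolated, then checked by gel electrophoresis and spectrophotometry. Transcripts quantified by qPCR.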

[2] = Inhibition of G9a/GLP in HMBA-stiumulated mouse FLC clone 745 cells assessed as increase in erythroid differentiation at IC50 concentration measured after 72 hrs by benzidine-H2O2 based assay (reference value: 69.6%); conditions: condition erythroleukemia
K562 [3] = assay: Induction of apoptosis in human K562 cells assessed as effect on caspase-9 mRNA expression level at 1 to 10 uM cells after 48 hrs by qPCR analysis; assay type: toxicity, cell-based; conditions: k562, 48 h, dose 1-10 µM; method in brief: as §1
FLC clone 745 [4] = assay: Induction of cell cycle arrest in mouse FLC clone 745 cells assessed as accumulation cells at G2/M phase at 10^-6 M after 24 hrs by PI staining based flow cytometric analysis (reference value: 14.35%); assay type: functional; conditions: dose 1 10^-6M, at 1 µM
Method in brief: (§2)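 MEL cells plated at 5 × 10^5 per well and synchronized by serum deprivation for 24 h. Cells then incubated with compound at 10−6 M, alone or with HMBA 5 × 10−3 M, for 24, 48 and 72 h. Fixed in 70% ethanol overnight at 4 °C, stained with propidium iodide, and DNA content measured by flow cytometry to assign subG1, G1, S, G2/M and >4N fractions.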

FLC clone 745 [5] = assay: Induction of cell cycle arrest in HMBA-stimulated mouse FLC clone 745 cells assessed as accumulation cells at S phase at 10^-6 M after 24 hrs by PI staining based flow cytometric analysis (reference value: 21.59%); assay type: functional; conditions: dose 1 10^-6M, at 1 µM; method in brief: as §2
FLC clone 745 [6] = assay: Induction of cell cycle arrest in mouse FLC clone 745 cells assessed as accumulation cells at > 4N phase at 10^-6 M after 72 hrs by PI staining based flow cytometric analysis (reference value: 14.89%); assay type: functional; conditions: dose 1 10^-6M, at 1 µM; method in brief: as §2
FLC clone 745 [7] = assay: Induction of cell cycle arrest in mouse FLC clone 745 cells assessed as accumulation cells at G1/G0 phase at 10^-6 M after 72 hrs by PI staining based flow cytometric analysis (reference value: 26.4%); assay type: functional; conditions: dose 1 10^-6M, at 1 µM; method in brief: as §2
[8] = Inhibition of G9a/GLP in HMBA-stiumulated mouse FLC clone 745 cells assessed as increase in erythroid differentiation at IC50 concentration measured after 96 hrs by benzidine-H2O2 based assay (reference value: 79.45%); conditions: condition erythroleukemia
FLC clone 745 [9] = assay: Induction of cell cycle arrest in mouse FLC clone 745 cells assessed as accumulation cells at G1/G0 phase at 10^-6 M after 24 hrs by PI staining based flow cytometric analysis (reference value: 19.61%); assay type: functional; conditions: dose 1 10^-6M, at 1 µM; method in brief: as §2
FLC clone 745 [10] = assay: Induction of cell cycle arrest in HMBA-stimulated mouse FLC clone 745 cells assessed as accumulation cells at G1/G0 phase at 10^-6 M after 72 hrs by PI staining based flow cytometric analysis (reference value: 7.19%); assay type: functional; conditions: dose 1 10^-6M, at 1 µM; method in brief: as §2
FLC clone 745 [11] = assay: Induction of cell cycle arrest in HMBA-stimulated mouse FLC clone 745 cells assessed as accumulation cells at > 4N phase at 10^-6 M after 72 hrs by PI staining based flow cytometric analysis (reference value: 4.66%); assay type: functional; conditions: dose 1 10^-6M, at 1 µM; method in brief: as §2
FLC clone 745 [12] = assay: Induction of cell cycle arrest in mouse FLC clone 745 cells assessed as accumulation cells at subG1 phase at 10^-6 M after 24 hrs by PI staining based flow cytometric analysis (reference value: 24.11%); assay type: functional; conditions: dose 1 10^-6M, at 1 µM; method in brief: as §2
K562 [13] = assay: Induction of apoptosis in human K562 cells assessed as effect on Bcl-2 mRNA expression level at 1 to 10 uM cells after 48 hrs by qPCR analysis; assay type: toxicity, cell-based; conditions: k562, 48 h, dose 1-10 µM; method in brief: as §1
FLC clone 745 [14] = assay: Induction of cell cycle arrest in HMBA-stimulated mouse FLC clone 745 cells assessed as accumulation cells at S phase at 10^-6 M after 72 hrs by PI staining based flow cytometric analysis (reference value: 19.52%); assay type: functional; conditions: dose 1 10^-6M, at 1 µM; method in brief: as §2
FLC clone 745 [15] = assay: Induction of cell cycle arrest in mouse FLC clone 745 cells assessed as accumulation cells at G2/M phase at 10^-6 M after 48 hrs by PI staining based flow cytometric analysis (reference value: 28.15%); assay type: functional; conditions: dose 1 10^-6M, at 1 µM; method in brief: as §2
FLC clone 745 [16] = assay: Cytotoxicity against mouse FLC clone 745 cells assessed as reduction in cell viability at IC50 concentration measured up to 96 hrs by Neubauer chamber based microscopic analysis; assay type: toxicity; conditions: flc clone 745, 96 h
Method in brief: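 MEL-745 cells treated continuously with compound at its previously determined 48 h IC50, without inducer, for up to 96 h. Total cell number counted daily in a Neubauer chamber. Final DMSO ≤0.2% v/v.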

FLC clone 745 [17] = assay: Induction of cell cycle arrest in mouse FLC clone 745 cells assessed as accumulation cells at > 4N phase at 10^-6 M after 48 hrs by PI staining based flow cytometric analysis (reference value: 7.11%); assay type: functional; conditions: dose 1 10^-6M, at 1 µM; method in brief: as §2
FLC clone 745 [18] = assay: Inhibition of G9a/GLP in HMBA-stiumulated mouse FLC clone 745 cells assessed as increase in HBB protein expression at 10^-6 M after 48 hrs by Western blot analsysis; assay type: cell-based; conditions: dose 1.0 10^-6M
Method in brief: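 MEL cells treated for 48 h with HMBA 5 × 10−3 M plus compound at 10−6 M. About 10^6 cells lysed in Tris/NaCl/2% SDS, sonicated, and protein quantified by BCA. 20 µg run on a 12% SDS-PAGE gel and transferred to PVDF. Membrane probed overnight at 4 °C with anti-hemoglobin β/γ/δ/ε, with β-tubulin as loading control, then HRP secondary for 1 h at room temperature.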

K562 [19] = assay: Induction of apoptosis in human K562 cells assessed as effect on caspase-8 mRNA expression level at 1 to 10 uM cells after 48 hrs by qPCR analysis; assay type: toxicity, cell-based; conditions: k562, 48 h, dose 1-10 µM; method in brief: as §1
[20] = Cytotoxicity against mouse FLC clone 745 cells assessed as reduction in cell viability measured after 48 hrs by Neubauer chamber based microscopic analysis; assay type: toxicity
FLC clone 745 [21] = assay: Induction of cell cycle arrest in mouse FLC clone 745 cells assessed as accumulation cells at G2/M phase at 10^-6 M after 72 hrs by PI staining based flow cytometric analysis (reference value: 24.82%); assay type: functional; conditions: dose 1 10^-6M, at 1 µM; method in brief: as §2
FLC clone 745 [22] = assay: Induction of cell cycle arrest in HMBA-stimulated mouse FLC clone 745 cells assessed as accumulation cells at > 4N phase at 10^-6 M after 24 hrs by PI staining based flow cytometric analysis (reference value: 9.83%); assay type: functional; conditions: dose 1 10^-6M, at 1 µM; method in brief: as §2
[23] = Cytotoxicity against HMBA-stiumulated mouse FLC clone 745 cells assessed as cell viability measured after 48 hrs by Neubauer chamber based microscopic analysis (reference value: 50.563%); assay type: toxicity; conditions: HMBA-stimulated FLC clone 745 cells, read-out: Activity
FLC clone 745 [24] = assay: Induction of cell cycle arrest in HMBA-stimulated mouse FLC clone 745 cells assessed as accumulation cells at > 4N phase at 10^-6 M after 48 hrs by PI staining based flow cytometric analysis (reference value: 2.83%); assay type: functional; conditions: dose 1 10^-6M, at 1 µM; method in brief: as §2
FLC clone 745 [25] = assay: Induction of cell cycle arrest in HMBA-stimulated mouse FLC clone 745 cells assessed as accumulation cells at S phase at 10^-6 M after 48 hrs by PI staining based flow cytometric analysis (reference value: 31.43%); assay type: functional; conditions: dose 1 10^-6M, at 1 µM; method in brief: as §2

## COc1cc2c(cc1OCCCN1CCCC1)N=C(N)C21CCC1
K562 [1]
  Activity: Non-Toxic
[2]
  inhibition (INH): 76.6%
K562 [3]
  Activity: Non-Toxic
FLC clone 745 [4]
  Activity: 9.04%
FLC clone 745 [5]
  Activity: 1.26%
FLC clone 745 [6]
  Activity: 11.78%
FLC clone 745 [7]
  Activity: 14.22%
[8]
  inhibition (INH): 83.75%
FLC clone 745 [9]
  Activity: 20.43%
FLC clone 745 [10]
  Activity: 8.17%
FLC clone 745 [11]
  Activity: 2.89%
FLC clone 745 [12]
  Activity: 37.13%
K562 [13]
  Activity: Non-Toxic
FLC clone 745 [14]
  Activity: 19.84%
FLC clone 745 [15]
  Activity: 22.21%
FLC clone 745 [16]
  Activity: Non-Toxic
FLC clone 745 [17]
  Activity: 9.4%
FLC clone 745 [18]
  inhibition: Active
K562 [19]
  Activity: Non-Toxic
[20]
  IC50 at 48 h: > 100 µM
FLC clone 745 [21]
  Activity: 11.32%
FLC clone 745 [22]
  Activity: 9.28%
[23]
  viability at 48 h: 42.8%
FLC clone 745 [24]
  Activity: 3.08%
FLC clone 745 [25]
  Activity: 28.62%
